Experimental data collected from several papers.
Each line is one published result; the experiments were not run side by side.

| Structure (SMILES) | assay | system | conditions | quantity | value |
| --- | --- | --- | --- | --- | --- |
| NC(=O)c1cccc(-c2cccc(OC(=O)NC3CCCCC3)c2)c1 | HPLC | – | – | chromatographic logP | 2 |
| C[C@H]1COCCN1c1nc(NCc2cccnc2C(F)(F)F)c2cccnc2n1 | metabolic stability | dog, hepatocytes | – | hepatocyte CLint | 10 µL/min/10⁶ cells |
| N=c1c2c(-c3ccccc3)c(-c3ccccc3)n(Cc3ccccc3)c2ncn1[C@H]1CC[C@H](O)CC1 | metabolic stability | monkey, hepatocytes | 1 µM, 4 h | compound remaining | 119% |
| C=C[C@H]1CN2CC[C@H]1C[C@H]2[C@H](O)c1ccnc2ccccc12 | – | water | – | logP | 2.68 |
| O=C(NCCCCCn1ccc2ccc(F)cc21)Oc1ccc(C(=O)O)cc1 | HPLC | – | – | chromatographic logP | 2.8 |
| Cc1cc(C)nc(Nc2ncc(C(=O)NCCc3c(C)[nH]c4ccccc34)cn2)c1 | metabolic stability | cynomolgus monkey, hepatocytes | 1 µM | half-life | 0.267 h |
| NCC(=O)Nc1ccc(-n2nc(C(F)(F)F)cc2-c2ccc3c(ccc4ccccc43)c2)cc1 | – | mouse, plasma | oral, 80 mg/kg | half-life | 22 h |
| O=C(O)c1cccc(OC(=O)N2CCC(CCn3ccc4ccc(F)cc43)CC2)c1 | HPLC | – | – | chromatographic logP | 3.6 |
| CC(C)[C@H]1C(=O)N[C@@H](CCCN=C(N)N)C(=O)NCC(=O)N[C@@H](CC(=O)O)C(=O)N[C@H](Cc2ccccc2)C(=O)N1C | – | – | – | logP | -2 |
| Nc1nc(-c2ccccc2)nc2[nH]nc(Nc3ccc(C(F)(F)F)cc3)c12 | – | mouse, plasma | oral, 100 mg/kg, 30 min | concentration | 418 ng/mL |
| C[C@]12CC[C@H](n3ccnc3)CC1=CC[C@@H]1[C@@H]2CC[C@]2(C)C(n3cnc4ccccc43)=CC[C@@H]12.Cl.Cl | – | male CD-1 mouse, plasma | intravenous, 1 mg/kg | half-life | 17.5 h |
| CN[C@H](CC(C)C)C(=O)N[C@H]1C(=O)N[C@@H](CC(N)=O)C(=O)N[C@H]2C(=O)NC3C(=O)N[C@H](C(=O)N[C@H](C(=O)NCCC[N+](C)(C)C)c4cc(O)cc(O)c4-c4cc3ccc4O)[C@H](O)c3ccc(c(Cl)c3)Oc3cc2cc(c3OC2OC(CO)C(O)[C@H](O)[C@@H]2O[C@H]2CC(C)(NCc3ccc(-c4ccc(Cl)cc4)cc3)[C@H](O)[C@H](C)O2)Oc2ccc(cc2Cl)[C@H]1O (some centres unmarked) | – | mouse, plasma | intravenous, 50 mg/kg | half-life | 6.2 h |
| C[C@]12CC[C@H](O)CC1=CC[C@@H]1[C@@H]2CC[C@]2(C)C(n3cnc4ccccc43)=CC[C@@H]12.Cl | – | mouse, plasma | intravenous, 1 mg/kg | half-life | 1.02 h |
| O=C(NCCCCCn1ccc2ccc(F)cc21)Oc1ccc(F)cc1 | HPLC | – | – | chromatographic logP | 4.2 |
| CC[C@H]1CN2CC[C@H]1C[C@H]2[C@H](O)c1ccnc2ccc(OC)cc12 | – | water | – | logP | 3.07 |
| Cc1ccncc1OC(=O)NCCCCCn1ccc2ccc(F)cc21 | HPLC | – | – | chromatographic logP | 2.7 |
| CCN(CC)CCCC[C@H](NC(=O)[C@H](CC(C)C)NC(=O)[C@H](C)NC(=O)[C@H](Cc1ccccc1)NC(=O)c1ccc(C(C)(C)C)cc1)C(=O)N[C@@H](CO)C(=O)OC | – | male Swiss mouse, blood | intravenous, 3 mg/kg | half-life | 0.09 h |
